tested on: not listed separately; test: DPPH radical scavenging activity at 50 uM; type: functional; conditions: not given

Row | Compound | Activity [%]
1 | COc1cc(/C=C/C(=O)c2ccccc2)ccc1O | 11.8
2 | COc1ccc(/C=C/C(=O)c2ccccc2)cc1O | 1.46
3 | COc1ccc(/C=C/C(=O)c2ccc3c(c2)OCO3)cc1OC | 1.95
4 | COc1ccc(/C=C/C(=O)c2ccc3c(c2)OCO3)cc1O | 9.14
5 | COc1cc(/C=C/C(=O)c2ccc3c(c2)OCO3)ccc1O | 12
6 | COc1cccc(/C=C/C(=O)c2cc(F)c(F)c(F)c2)c1O | 3.28
7 | COc1ccc(C(=O)/C=C/c2cccc(OC)c2O)cc1F | 1.14
8 | COc1cc(/C=C/C(=O)c2ccc(OC)c(F)c2)ccc1O | 18.9
9 | COc1ccc(/C=C/C(=O)c2ccc(OC)c(F)c2)cc1O | 1.68
10 | COc1cc(/C=C/C(=O)c2cc(F)c(F)c(F)c2)ccc1O | 23.5
11 | COc1cccc(/C=C/C(=O)c2ccccc2)c1O | 6.09
12 | Oc1ccc(/C=C/c2cc(O)cc(O)c2)cc1 | 8.44
13 | COc1cc(/C=C/C=O)ccc1O | 0.28
14 | COc1cccc(/C=C/C(=O)c2ccc3c(c2)OCO3)c1O | 14.9
15 | COc1ccc(/C=C/C(=O)c2cc(F)c(F)c(F)c2)cc1O | 2.71
16 | Cc1c(C)c2c(c(C)c1O)CCC(C)(C(=O)O)O2 (stereo not drawn) | 30.2

tested on: BV-2; test: Inhibition of NO production in LPS-induced mouse BV2 microglia cells at 20 uM; type: functional; conditions: not given
Outline: (§1)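 BV-2 microglia were exposed to LPS (1 µg/mL) alone or with compound at 10 or 20 µM for 24 h at 37 °C. Nitrite was then measured in medium sampled at the end of incubation. Data are mean ± SE of three independent experiments, each run in triplicate.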

Row | Compound | Activity [µM]
17 | COc1cc(/C=C/C(=O)c2ccccc2)ccc1O | 13.16
18 | COc1ccc(/C=C/C(=O)c2ccccc2)cc1O | 16.04
19 | COc1ccc(/C=C/C(=O)c2ccc3c(c2)OCO3)cc1OC | 20.6
20 | COc1ccc(/C=C/C(=O)c2ccc3c(c2)OCO3)cc1O | 12.44
21 | COc1cc(/C=C/C(=O)c2ccc3c(c2)OCO3)ccc1O | 11.32
22 | COc1cccc(/C=C/C(=O)c2cc(F)c(F)c(F)c2)c1O | 14.72
23 | COc1ccc(C(=O)/C=C/c2cccc(OC)c2O)cc1F | 14.19
24 | COc1cc(/C=C/C(=O)c2ccc(OC)c(F)c2)ccc1O | 6.23
25 | COc1ccc(/C=C/C(=O)c2ccc(OC)c(F)c2)cc1O | 19.98
26 | COc1cc(/C=C/C(=O)c2cc(F)c(F)c(F)c2)ccc1O | 12.11
27 | COc1cccc(/C=C/C(=O)c2ccccc2)c1O | 15.69
28 | COc1cccc(/C=C/C(=O)c2ccc3c(c2)OCO3)c1O | 16.44
29 | COc1ccc(/C=C/C(=O)c2cc(F)c(F)c(F)c2)cc1O | 22

tested on: not listed separately; test: DPPH radical scavenging activity at 10 uM; type: functional; conditions: not given

Row | Compound | Activity [%]
30 | COc1cc(/C=C/C(=O)c2ccccc2)ccc1O | 7.53
31 | COc1ccc(/C=C/C(=O)c2ccccc2)cc1O | 1.26
32 | COc1ccc(/C=C/C(=O)c2ccc3c(c2)OCO3)cc1OC | 3.27
33 | COc1ccc(/C=C/C(=O)c2ccc3c(c2)OCO3)cc1O | 8.75
34 | COc1cc(/C=C/C(=O)c2ccc3c(c2)OCO3)ccc1O | 7.9
35 | COc1cccc(/C=C/C(=O)c2cc(F)c(F)c(F)c2)c1O | 3.08
36 | COc1ccc(C(=O)/C=C/c2cccc(OC)c2O)cc1F | 1.74
37 | COc1cc(/C=C/C(=O)c2ccc(OC)c(F)c2)ccc1O | 17.8
38 | COc1ccc(/C=C/C(=O)c2ccc(OC)c(F)c2)cc1O | 1.55
39 | COc1cc(/C=C/C(=O)c2cc(F)c(F)c(F)c2)ccc1O | 22.9
40 | COc1cccc(/C=C/C(=O)c2ccccc2)c1O | 5.4
41 | Oc1ccc(/C=C/c2cc(O)cc(O)c2)cc1 | 9.45
42 | COc1cc(/C=C/C=O)ccc1O | 2.37
43 | COc1cccc(/C=C/C(=O)c2ccc3c(c2)OCO3)c1O | 13.9
44 | COc1ccc(/C=C/C(=O)c2cc(F)c(F)c(F)c2)cc1O | 1.99
45 | Cc1c(C)c2c(c(C)c1O)CCC(C)(C(=O)O)O2 (stereo not drawn) | 12.1

tested on: not listed separately; test: Neuroprotective effect against glutamate-induced toxicity in ICR mouse cultured cortical neurons assessed as cell viability at 10 uM; type: functional; conditions: Cortical neurone, read-out: Activity
Outline: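 Cultured cortical neurons were co-treated with 60 µM glutamate and compound for 24 h at 37 °C. WST-1 was then added at 1:10 in the conditioned medium for 2 h at 37 °C. Formazan absorbance was read at 450 nm against a 650 nm reference and normalized to untreated control wells. Data are mean ± SE of three independent experiments in triplicate.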

Row | Compound | viability at 10 µM [%]
46 | COc1cc(/C=C/C(=O)c2ccccc2)ccc1O | 62
47 | COc1ccc(/C=C/C(=O)c2ccccc2)cc1O | 67
48 | COc1ccc(/C=C/C(=O)c2ccc3c(c2)OCO3)cc1OC | 61
49 | COc1ccc(/C=C/C(=O)c2ccc3c(c2)OCO3)cc1O | 69
50 | COc1cc(/C=C/C(=O)c2ccc3c(c2)OCO3)ccc1O | 79
51 | COc1cccc(/C=C/C(=O)c2cc(F)c(F)c(F)c2)c1O | 71
52 | COc1ccc(C(=O)/C=C/c2cccc(OC)c2O)cc1F | 75
53 | COc1cc(/C=C/C(=O)c2ccc(OC)c(F)c2)ccc1O | 79
54 | COc1ccc(/C=C/C(=O)c2ccc(OC)c(F)c2)cc1O | 80
55 | COc1cc(/C=C/C(=O)c2cc(F)c(F)c(F)c2)ccc1O | 61
56 | COc1cccc(/C=C/C(=O)c2ccccc2)c1O | 58
57 | COc1cccc(/C=C/C(=O)c2ccc3c(c2)OCO3)c1O | 56
58 | COc1ccc(/C=C/C(=O)c2cc(F)c(F)c(F)c2)cc1O | 63

tested on: not listed separately; test: DPPH radical scavenging activity at 100 uM; type: functional; conditions: not given

Row | Compound | Activity [%]
59 | COc1cc(/C=C/C(=O)c2ccccc2)ccc1O | 14.4
60 | COc1ccc(/C=C/C(=O)c2ccccc2)cc1O | 2.05
61 | COc1ccc(/C=C/C(=O)c2ccc3c(c2)OCO3)cc1OC | 1.75
62 | COc1ccc(/C=C/C(=O)c2ccc3c(c2)OCO3)cc1O | 9.63
63 | COc1cc(/C=C/C(=O)c2ccc3c(c2)OCO3)ccc1O | 14.1
64 | COc1cccc(/C=C/C(=O)c2cc(F)c(F)c(F)c2)c1O | 5.5
65 | COc1ccc(C(=O)/C=C/c2cccc(OC)c2O)cc1F | 2.42
66 | COc1cc(/C=C/C(=O)c2ccc(OC)c(F)c2)ccc1O | 28.4
67 | COc1ccc(/C=C/C(=O)c2ccc(OC)c(F)c2)cc1O | 2.73
68 | COc1cc(/C=C/C(=O)c2cc(F)c(F)c(F)c2)ccc1O | 32
69 | COc1cccc(/C=C/C(=O)c2ccccc2)c1O | 7.94
70 | Oc1ccc(/C=C/c2cc(O)cc(O)c2)cc1 | 28.4
71 | COc1cc(/C=C/C=O)ccc1O | 0.43
72 | COc1cccc(/C=C/C(=O)c2ccc3c(c2)OCO3)c1O | 18.6
73 | COc1ccc(/C=C/C(=O)c2cc(F)c(F)c(F)c2)cc1O | 3.25
74 | Cc1c(C)c2c(c(C)c1O)CCC(C)(C(=O)O)O2 (stereo not drawn) | 62.4

tested on: BV-2; test: Inhibition of NO production in LPS-induced mouse BV2 microglia cells at 10 uM; type: functional; conditions: not given; outline: as §1

Row | Compound | Activity [µM]
75 | COc1cc(/C=C/C(=O)c2ccccc2)ccc1O | 16.14
76 | COc1ccc(/C=C/C(=O)c2ccccc2)cc1O | 18.93
77 | COc1ccc(/C=C/C(=O)c2ccc3c(c2)OCO3)cc1OC | 25.69
78 | COc1ccc(/C=C/C(=O)c2ccc3c(c2)OCO3)cc1O | 21.3
79 | COc1cc(/C=C/C(=O)c2ccc3c(c2)OCO3)ccc1O | 12.63
80 | COc1cccc(/C=C/C(=O)c2cc(F)c(F)c(F)c2)c1O | 18.05
81 | COc1ccc(C(=O)/C=C/c2cccc(OC)c2O)cc1F | 19.55
82 | COc1cc(/C=C/C(=O)c2ccc(OC)c(F)c2)ccc1O | 14.21
83 | COc1ccc(/C=C/C(=O)c2ccc(OC)c(F)c2)cc1O | 23.4
84 | COc1cc(/C=C/C(=O)c2cc(F)c(F)c(F)c2)ccc1O | 19.82
85 | COc1cccc(/C=C/C(=O)c2ccccc2)c1O | 17.62
86 | COc1cccc(/C=C/C(=O)c2ccc3c(c2)OCO3)c1O | 22.62
87 | COc1ccc(/C=C/C(=O)c2cc(F)c(F)c(F)c2)cc1O | 25.07

tested on: not listed separately; test: DPPH radical scavenging activity at 200 uM; type: functional; conditions: not given

Row | Compound | Activity [%]
88 | COc1cc(/C=C/C(=O)c2ccccc2)ccc1O | 22.6
89 | COc1ccc(/C=C/C(=O)c2ccccc2)cc1O | 5.38
90 | COc1ccc(/C=C/C(=O)c2ccc3c(c2)OCO3)cc1OC | 1.56
91 | COc1ccc(/C=C/C(=O)c2ccc3c(c2)OCO3)cc1O | 11
92 | COc1cc(/C=C/C(=O)c2ccc3c(c2)OCO3)ccc1O | 25.1
93 | COc1cccc(/C=C/C(=O)c2cc(F)c(F)c(F)c2)c1O | 6.81
94 | COc1ccc(C(=O)/C=C/c2cccc(OC)c2O)cc1F | 2.87
95 | COc1cc(/C=C/C(=O)c2ccc(OC)c(F)c2)ccc1O | 37.5
96 | COc1ccc(/C=C/C(=O)c2ccc(OC)c(F)c2)cc1O | 5.02
97 | COc1cc(/C=C/C(=O)c2cc(F)c(F)c(F)c2)ccc1O | 38
98 | COc1cccc(/C=C/C(=O)c2ccccc2)c1O | 11
99 | Oc1ccc(/C=C/c2cc(O)cc(O)c2)cc1 | 33.8
100 | COc1cc(/C=C/C=O)ccc1O | 10.6
101 | COc1cccc(/C=C/C(=O)c2ccc3c(c2)OCO3)c1O | 22.2
102 | COc1ccc(/C=C/C(=O)c2cc(F)c(F)c(F)c2)cc1O | 5.29
103 | Cc1c(C)c2c(c(C)c1O)CCC(C)(C(=O)O)O2 (stereo not drawn) | 78.2

Source: ChEMBL document CHEMBL1157436, “Efficient synthesis and neuroprotective effect of substituted 1,3-diphenyl-2-propen-1-ones” (2008)
